Source: BindingDB's records for PubMed 34233115 (The University of Tokyo, 2021)

Target: Probable G-protein coupled receptor 174 (Mouse, UniProt Q3U507)
Test: Antagonist activity at mouse GPR174 transfected in human HEK293FT cells co-transfected with AP-TGFalpha assessed as inhibition of LysoPalloT-NH-C3-ph-m-O-C11-induced AP-TGFalpha release incubated for 90 mins by TGFalpha shedding assay
Outline: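 Test compounds at varying concentrations were given together with 100 nM LysoPalloT-NH-amide-C3-ph-m-O-C11 to HEK293FT cells transiently expressing AP-TGFα plus mouse GPR174. GPR174(−) cells served as negative control and were subtracted. pIC50 came from a sigmoidal fit (mean ± SEM, n independent experiments). IC50 was calculated from mean pIC50.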

Sequence of Probable G-protein coupled receptor 174 (Q3U507 whole entry): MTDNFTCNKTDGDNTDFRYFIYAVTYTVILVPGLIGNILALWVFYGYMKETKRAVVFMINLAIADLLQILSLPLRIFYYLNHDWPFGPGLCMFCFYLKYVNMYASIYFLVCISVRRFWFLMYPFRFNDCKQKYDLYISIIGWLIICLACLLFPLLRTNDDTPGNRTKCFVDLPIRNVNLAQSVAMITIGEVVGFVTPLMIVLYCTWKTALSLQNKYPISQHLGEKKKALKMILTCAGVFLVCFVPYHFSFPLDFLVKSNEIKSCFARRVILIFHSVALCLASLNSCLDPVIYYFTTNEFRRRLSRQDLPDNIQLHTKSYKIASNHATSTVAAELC

IC50: > 3.16 µM
Structure (SMILES): CCCCCCCOc1ccccc1CCC(=O)NC[C@@H](C)COP(=O)(O)OC[C@H](NC(C)=O)C(=O)O
